Consider eleven molecules from ChEMBL document CHEMBL1148576, “Identification of potent water soluble purine-scaffold inhibitors of the heat shock protein 90” (J Med Chem, 2006).

The target of data set [1] is T1, Heat shock protein HSP 90-beta (Homo sapiens, UniProt P08238). The experiment in a line: Inhibitory activity against Hsp90 in human breast cancer SKBr3 cell line. The format is cell-based.
For data set [2], the system named is MDA-MB-468. The experiment in a line: Growth inhibition in human breast cancer MDA-MB-468 cell line using SRB. The format is functional, cell-based. The method, boiled down: (§1)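 Sulforhodamine B growth assay. Plating densities were 6000 (SKBr3), 8000 (MDA-MB-468) or 10,000 (MRC-5) cells/well, attached overnight. Drug, added in triplicate, was 1:1 serially diluted with DMSO or PBS vehicle. Exposure lasted 72 h, then cells were fixed with TCA and stained with 0.4% SRB.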

In data set [3] the test system is MDA-MB-468. The experiment in a line: Antimitotic activity in human breast cancer MDA-MB-468 cell line. It is filed as functional, cell-based. The method, boiled down:
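MDA-MB-468 cells seeded at 8000/well, attached overnight, then exposed to drug or DMSO vehicle for 24 h at 37 °C, 5% CO2. Cells fixed in cold methanol, blocked, then probed with Tg-3 antibody against mitotically phosphorylated nucleolin, followed by HRP anti-mouse IgM and ECL luminescence. IC50 taken as the concentration that doubles luminescence over vehicle.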

Data set [4] concerns the target T1, Heat shock protein HSP 90-beta. Kind of data set: Inhibitory activity against Hsp90 in human breast cancer MDA-MB-468 cell line. It is filed as cell-based.
Data set [5] has as its system SK-BR-3. Kind of data set: Growth inhibition in human breast cancer SKBr3 cell line using SRB. The format is functional, cell-based.
The target in data set [6] is T1, Heat shock protein HSP 90-beta. The experiment in a line: Inhibition of Her2 degradation in human breast cancer SKBr3 cell line. The format is functional, cell-based. The method, boiled down: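 Fixed in cold methanol, blocked, then probed overnight at 4 °C with anti-Her2, then HRP anti-rabbit and ECL luminescence. Normal rabbit IgG background was subtracted.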

Data set [7] relates to MRC5. Kind of data set: Cytotoxicity against normal lung fibroblast MRC5 cell line. The following applies: Homo sapiens. The format is functional, cell-based. The method, boiled down: as §1
Data set [8] is described as follows: Solubility in water. It is filed as physicochemical.
Data set [9] concerns the target Heat shock protein HSP 90 (Mus musculus). Kind of data set: Binding affinity to Hsp90 in mouse heart tissue.
Data set [10] has the same target. Kind of data set: Binding affinity to Hsp90 in mouse lung tissue.

Some results are limits rather than exact numbers.

T1 sequence (P08238 whole entry): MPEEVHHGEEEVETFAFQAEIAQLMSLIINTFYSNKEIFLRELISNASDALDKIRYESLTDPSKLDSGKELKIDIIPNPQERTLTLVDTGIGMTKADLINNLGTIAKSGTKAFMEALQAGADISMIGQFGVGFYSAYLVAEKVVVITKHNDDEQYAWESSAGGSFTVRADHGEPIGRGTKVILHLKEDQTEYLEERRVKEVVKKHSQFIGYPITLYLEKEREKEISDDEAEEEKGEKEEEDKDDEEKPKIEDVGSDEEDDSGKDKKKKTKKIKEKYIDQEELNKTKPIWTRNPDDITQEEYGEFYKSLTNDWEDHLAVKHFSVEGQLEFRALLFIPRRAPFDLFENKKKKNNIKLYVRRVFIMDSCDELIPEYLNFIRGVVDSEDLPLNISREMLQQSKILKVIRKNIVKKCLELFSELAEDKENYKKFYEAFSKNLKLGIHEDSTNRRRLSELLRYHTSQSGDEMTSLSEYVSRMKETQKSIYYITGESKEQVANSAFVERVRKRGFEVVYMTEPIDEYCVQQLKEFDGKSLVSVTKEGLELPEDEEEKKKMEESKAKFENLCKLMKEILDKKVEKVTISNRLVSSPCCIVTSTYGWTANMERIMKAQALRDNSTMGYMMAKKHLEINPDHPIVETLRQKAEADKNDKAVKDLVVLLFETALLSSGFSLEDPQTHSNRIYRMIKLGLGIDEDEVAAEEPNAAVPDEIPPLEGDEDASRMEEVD

Turning to `C#CCCCn1c(Cc2cc3c(cc2Br)OCO3)nc2c(N)nc(F)nc21`, the EC50 (as a rule, the concentration at which the effect is half-maximal) was 56.5 nM in data set [1] and 30.5 nM in data set [4]. Further, the 50% inhibitory concentration (IC50) (as a rule, the concentration that gives 50% inhibition) was found to be 350 nM in data set [2], 310 nM in [3], 215 nM in [5] and 210 nM in data set [6].

As to `C#CCCCn1c(Cc2cc(OC)c(OC)cc2Cl)nc2c(N)nc(F)nc21`, the EC50 in data set [1] was found to be 4600 nM; in data set [4], 4500 nM. Besides, the IC50 was 27300 nM in data set [2], greater than 50000 nM in [3], 20600 nM in [5] and 30000 nM in [6].

Take `CC(C)NCCCn1c(Cc2cc3c(cc2I)OCO3)nc2c(N)nc(F)nc21`: the concentration for half-maximal inhibition (IC50) is greater than 5000 nM in data set [7]; 90 nM in data set [2]; 100 nM in data set [3]; 45 nM in data set [5]; 80 nM in data set [6]. In addition, the EC50 is 50.4 nM in data set [1], 6900 nM in data set [9], 39.1 nM in data set [4] and 2400 nM in data set [10]. The solubility (in general, how much of the substance goes into solution per volume) in [8] is greater than 5000 µg/mL.

As to `C#CCCCn1c(Cc2cc3c(cc2Cl)OCO3)nc2c(N)nc(F)nc21`, the EC50 in data set [1] was 77.2 nM; in [4] it was 51.2 nM. The 50% inhibitory concentration (IC50) in data set [2] is 440 nM; in data set [3], 450 nM; in [5], 250 nM; in [6], 300 nM.

Consider `C#CCCCn1c(Cc2cc(OC)c(OC)cc2I)nc2c(N)nc(F)nc21`, for which the EC50 in [1] and in data set [4] was greater than 15000 nM each time. In addition, the IC50 in [2], in data set [3], in data set [5] and in data set [6] was greater than 50000 nM throughout.

`C#CCCCn1c(Sc2cc3c(cc2Br)OCO3)nc2c(N)ncnc21`: the EC50 in [1] was found to be 50.4 nM; in data set [4], 77.1 nM. For the same molecule, the 50% inhibitory concentration (IC50) in data set [2] turned out to be 560 nM; in data set [3], 530 nM; in data set [6], 365 nM.

In the case of `C#CCCCn1c(Cc2cc(OC)c(OC)cc2Br)nc2c(N)nc(F)nc21`, the EC50 in data set [1] and in data set [4] was greater than 15000 nM in each case. Besides, the IC50 is greater than 50000 nM in data set [2], greater than 50000 nM in data set [3], 55000 nM in data set [5] and greater than 50000 nM in data set [6].

In the case of `C#CCCCn1c(Sc2cc3c(cc2I)OCO3)nc2c(N)ncnc21`, the EC50 in data set [1] amounted to 10.8 nM; in data set [4], 10.9 nM. The IC50 turned out to be 170 nM in data set [2], 184 nM in data set [3], 90 nM in data set [5] and 100 nM in data set [6].

Turning to `C#CCCCn1c(Cc2cc3c(cc2I)OCO3)nc2c(N)nc(F)nc21`, the EC50 in data set [1] turned out to be 22.3 nM; in data set [4], 23.7 nM. The half-inhibitory concentration (IC50) stood at 150 nM in data set [2], 180 nM in data set [3], 90 nM in data set [5] and 90 nM in [6].

Molecule `CC(C)NCCCn1c(Sc2cc3c(cc2Br)OCO3)nc2c(N)ncnc21` showed a solubility in data set [8] greater than 5000 µg/mL. The half-maximal inhibitory concentration (IC50) in [2] was 270 nM; in [3], 375 nM; in data set [5], 142 nM.

For the molecule `CC(C)NCCCn1c(Sc2cc3c(cc2I)OCO3)nc2c(N)ncnc21` [PU-H71], the IC50 is 1000 nM in data set [7], 58 nM in [2] and 70 nM in [3]. Also, in [8], the solubility is greater than 5000 µg/mL.
